# Columns and labels:
# Format in all cases: functional
# Staphylococcus aureus = assay: Antibacterial activity against Staphylococcus aureus ATCC 25923 after 20 hrs by broth microdilution method; settings: ATCC 25923, 20 h
# How it was run: (§1)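 MIC by two-fold dilution series (1/2 to 1/1024) of a 2048 µg/mL DMSO stock in cation-adjusted Müller-Hinton broth. Inoculum from colonies of 24 h Columbia blood agar culture, adjusted to 0.5 McFarland, diluted to 1 × 10^6 CFU/mL and added 1:1 to compound broth. Incubated 37 °C, 20 h. MIC is the lowest concentration with no turbidity or growth button, read by eye. Run in duplicate.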
# Bacillus cereus = assay: Antibacterial activity against Bacillus cereus ATCC 13061 after 20 hrs by broth microdilution method; settings: ATCC 13061, 20 h; how it was run: as §1
# Escherichia coli = assay: Antibacterial activity against Escherichia coli ATCC 25922 after 20 hrs by broth microdilution method; settings: ATCC 25922, 20 h; how it was run: as §1
# Enterobacter cloacae = assay: Antibacterial activity against Enterobacter cloacae ATCC 49141 after 20 hrs by broth microdilution method; settings: ATCC 49141, 20 h; how it was run: as §1
# Acinetobacter baumannii = assay: Antibacterial activity against Acinetobacter baumannii ATCC 19606 after 20 hrs by broth microdilution method; settings: ATCC 19606 = CIP 70.34 = JCM 6841, 20 h; how it was run: as §1
# Pseudomonas aeruginosa = assay: Antibacterial activity against Pseudomonas aeruginosa ATCC 27853 after 20 hrs by broth microdilution method; settings: ATCC 27853, 20 h; how it was run: as §1
# Candida albicans = assay: Antifungal activity against Candida albicans ATCC 90028 after 24 hrs by broth microdilution method; settings: ATCC 90028, 24 h
# How it was run: (§2)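 Two-fold dilutions (1/2 to 1/1024) of a 2048 µg/mL DMSO stock made in Sabouraud broth. Yeast inoculum from colonies of 24 h Sabouraud dextrose agar culture, 0.5 McFarland, diluted in sterile water to 10^5 CFU/mL and added in equal volume to broth. Incubated 37 °C, 24 h (C. albicans) or 48 h (C. parapsilosis). MIC read by eye as lowest concentration without turbidity or growth button. Run in duplicate.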
# Candida parapsilosis = assay: Antifungal activity against Candida parapsilosis ATCC 22019 after 48 hrs by broth microdilution method; settings: Lodderomyces parapsilosis, ATCC 22019, 48 h; how it was run: as §2
SMILES,MIC (Staphylococcus aureus) [µg/mL],MIC (Bacillus cereus) [µg/mL],MIC (Escherichia coli) [µg/mL],MIC (Enterobacter cloacae) [µg/mL],MIC (Acinetobacter baumannii) [µg/mL],MIC (Pseudomonas aeruginosa) [µg/mL],MIC (Candida albicans) [µg/mL],MIC (Candida parapsilosis) [µg/mL]
COc1cc(Nc2nnc(-c3ccc(S(=O)(=O)c4ccccc4)cc3)s2)cc(OC)c1OC,512,16,128,128,32,64,64,64
O=S(=O)(c1ccccc1)c1ccc(-c2n[nH]c(=S)n2-c2ccc(OC(F)(F)F)cc2)cc1,256,32,128,128,32,64,128,64
OC(Cn1cncn1)(Cn1cncn1)c1ccc(F)cc1F [FLUCONAZOLE],,,,,,,,2
COc1cc(Nc2nnc(-c3ccc(S(=O)(=O)c4ccc(Br)cc4)cc3)s2)cc(OC)c1OC,512,16,64,128,32,64,64,64
COc1cc(-n2c(-c3ccc(S(=O)(=O)c4ccc(Br)cc4)cc3)n[nH]c2=S)cc(OC)c1OC,128,8,128,128,32,64,64,16
O=C(NNC(=S)Nc1ccc(OC(F)(F)F)cc1)c1ccc(S(=O)(=O)c2ccc(Br)cc2)cc1,512,32,128,128,64,64,64,64
O=S(=O)(c1ccc(Br)cc1)c1ccc(-c2n[nH]c(=S)n2-c2ccc(OC(F)(F)F)cc2)cc1,512,32,256,256,32,64,128,64
O=C(NNC(=S)Nc1ccc(OC(F)(F)F)cc1)c1ccc(S(=O)(=O)c2ccccc2)cc1,256,32,128,128,64,64,64,64
O=S(=O)(c1ccc(Br)cc1)c1ccc(-c2nnc(Nc3ccc(OC(F)(F)F)cc3)s2)cc1,512,32,128,128,32,64,128,64
NCC[C@H](O)C(=O)N[C@@H]1C[C@H](N)[C@@H](O[C@H]2O[C@H](CN)[C@@H](O)[C@H](O)[C@H]2O)[C@H](O)[C@H]1O[C@H]1O[C@H](CO)[C@@H](O)[C@H](N)[C@H]1O [AMIKACIN],2,,2,,,2,,
COc1cc(NC(=S)NNC(=O)c2ccc(S(=O)(=O)c3ccc(Br)cc3)cc2)cc(OC)c1OC,128,16,128,128,32,64,64,64
O=S(=O)(c1ccccc1)c1ccc(-c2nnc(Nc3ccc(OC(F)(F)F)cc3)s2)cc1,512,32,128,128,32,64,64,64
COc1cc(-n2c(-c3ccc(S(=O)(=O)c4ccccc4)cc3)n[nH]c2=S)cc(OC)c1OC,128,16,128,128,32,64,64,32
COc1cc(NC(=S)NNC(=O)c2ccc(S(=O)(=O)c3ccccc3)cc2)cc(OC)c1OC,128,16,128,128,32,64,64,64
